Laboratory results: publication PMC12752248 (BMC Biotechnology, 2025)
Where two headings read alike, the source gives them in different places. Marks after values point to notes of the source that are not given here.

Key:
BJ6PAD-N [1] = target: T1, BJ6PAD-N (Bacillus subtilis, UniProt O07006); assay: Effects of metal ions and chemical reagents on enzyme activity, BJ6PAD-N; format: biochemical, Bacillus subtilis J6; conditions: 60 min incubation, no additive = 100%
T1 sequence (O07006 with tags, fused parts or gaps A39G/H105Y/L108V/E129D/F132Y/K134N/E136A/V138I/D139N/E142T/V143L/K146E): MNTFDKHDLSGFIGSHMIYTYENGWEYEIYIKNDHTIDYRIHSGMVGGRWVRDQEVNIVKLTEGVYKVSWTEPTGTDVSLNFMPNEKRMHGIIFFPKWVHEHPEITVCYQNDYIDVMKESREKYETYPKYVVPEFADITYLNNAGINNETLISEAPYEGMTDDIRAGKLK
Method in brief: (§1)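 His-tagged enzyme was expressed in E. coli BL21(DE3) and Ni-agarose purified. It was incubated 60 min with each metal ion (K⁺, Mg²⁺, Ca²⁺, Fe²⁺, Mn²⁺, Cu²⁺, Zn²⁺), EDTA, SDS or Triton X-100 at final concentrations of 1 or 5 mmol/L. Activity was then assayed in 50 mmol/L citrate-Na₂HPO₄ pH 6.0 at 37 ℃ for 5 min, stopped with methanol, with residual substrate by C18 HPLC at 280 nm. Done in triplicate.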

BJ6PAD [2] = target: T2, BJ6PAD (Bacillus subtilis, UniProt O07006); assay: Effects of metal ions and chemical reagents on enzyme activity, BJ6PAD; format: biochemical, Bacillus subtilis J6; conditions: 60 min incubation, no additive = 100%
T2 sequence (O07006 with tags, fused parts or gaps A39G/H105Y/L108V/E129D/F132Y/K134N/E136A/V138I/D139N/E142T/V143L/K146E): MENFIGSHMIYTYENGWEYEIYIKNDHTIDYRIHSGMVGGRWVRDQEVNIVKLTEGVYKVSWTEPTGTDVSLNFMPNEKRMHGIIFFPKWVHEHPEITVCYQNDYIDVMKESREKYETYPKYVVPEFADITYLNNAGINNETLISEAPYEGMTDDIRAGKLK
Method in brief: as §1

BJ6PAD [3] = target: T2, BJ6PAD; assay: Isothermal titration calorimetry of enzyme-substrate interaction, BJ6PAD; format: binding, Bacillus subtilis J6
Method in brief: (§2)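 Ni-purified His-tagged enzyme, eluted in […] buffer pH 7.9–8.1, was placed in the cell at 0.02 mmol/L. Each of four phenolic acid substrates (0.2 mmol/L in the same buffer) was in the syringe. All solutions were degassed 10 min. Twenty 2 µL injections were given 150 s apart at 37 °C with 350 rpm stirring. Thermodynamic parameters came from an independent-site model fit, in triplicate.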

BJ6PAD-N [4] = assay: Specific enzyme activity towards phenolic acid substrates, BJ6PAD-N; format: biochemical, Bacillus subtilis J6; conditions: BJ6PAD-N vs BJ6PAD
Method in brief: (§3)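 Both purified His-tagged enzymes were reacted at 37 ℃ in 50 mmol/L citrate-Na₂HPO₄ pH 6.0 for 5 min with three hydroxycinnamic acids at 10 mmol/L or sinapic-type acid at 6 mmol/L. Reactions were stopped with methanol, with an enzyme-free buffer control. Remaining substrate was measured by C18 HPLC at 280 nm. One IU is 1 µmol substrate converted/min; protein was by BCA, giving IU/mg. Done in triplicate.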

BJ6PAD-N [5] = target: T1, BJ6PAD-N; assay: as above; format: biochemical, Bacillus subtilis J6; conditions: 37 ℃, pH 6.0; pCA, FA, CafA 10 mmol/L, SA 6 mmol/L
Method in brief: as §3

BJ6PAD [6] = target: T2, BJ6PAD; assay: Specific enzyme activity towards phenolic acid substrates, BJ6PAD; format: biochemical, Bacillus subtilis J6; conditions: 37 ℃, pH 6.0; pCA, FA, CafA 10 mmol/L, SA 6 mmol/L
Method in brief: as §3

BJ6PAD-N [7] = target: T1, BJ6PAD-N; assay: Isothermal titration calorimetry of enzyme-substrate interaction, BJ6PAD-N; format: binding, Bacillus subtilis J6
Method in brief: as §2

BJ6PAD [8] = target: T2, BJ6PAD; assay: Enzymatic kinetic parameters; format: biochemical, Bacillus subtilis J6
BJ6PAD-N [9] = target: T1, BJ6PAD-N; assay: Enzymatic kinetic parameters; format: biochemical, Bacillus subtilis J6
BJ6PAD-N [10] = assay: Enzymatic kinetic parameters; format: biochemical, Bacillus subtilis J6; conditions: BJ6PAD-N vs BJ6PAD
[11] = substrate: O=C(O)C=Cc1ccc(O)cc1; assay: Enzymatic kinetic parameters; format: biochemical, Bacillus subtilis J6; conditions: pH 6.0

Molecule: [K+] [K^+]
- Residual enzyme activity (BJ6PAD-N [1]; 1 mmol/L additive): 96.63 ± 2.16^a %
- Residual enzyme activity (BJ6PAD-N [1]; 5 mmol/L additive): 89.61 ± 1.14^a %
- Residual enzyme activity (BJ6PAD [2]; 1 mmol/L additive): 104.96 ± 0.24^b %
- Residual enzyme activity (BJ6PAD [2]; 5 mmol/L additive): 98.61 ± 1.46^b %

Molecule: CCCCCCCCCCCCOS(=O)(=O)[O-].[Na+] [SDS, sodium dodecyl sulfate]
- Residual enzyme activity (BJ6PAD-N [1]; 1 mmol/L additive): 80.5 ± 0.91^b %
- Residual enzyme activity (BJ6PAD [2]; 1 mmol/L additive): 67.75 ± 1.3^a %

Molecule: O=C(O)/C=C/c1ccc(O)c(O)c1 [caffeic acid]
- Kd (BJ6PAD [3]): 4.23 µM
- ΔG (BJ6PAD [3]; ITC, 37 °C): -7.622 kcal/mol
- ΔH (BJ6PAD [3]; ITC, 37 °C): -8.444 kcal/mol
- Increase of specific enzyme activity of BJ6PAD-N compared with BJ6PAD (BJ6PAD-N [4]): 9.25%
- Specific enzyme activity (BJ6PAD-N [5]): 100.88 ± 3.71^a IU/mg
- Specific enzyme activity (BJ6PAD [6]): 92.34 ± 0.57^b IU/mg
- Kd (BJ6PAD-N [7]): 7 µM
- ΔG (BJ6PAD-N [7]; ITC, 37 °C): -7.292 kcal/mol
- ΔH (BJ6PAD-N [7]; ITC, 37 °C): -14.9 kcal/mol
- ΔS (BJ6PAD-N [7]; ITC, 37 °C): -0.10 kJ/mol·K
- Km (BJ6PAD [8]): 3.54 ± 1.05 mM
- Vmax (BJ6PAD [8]): 137.1 ± 8.87^b IU/mg
- kcat (BJ6PAD [8]): 43.67 ± 3.61^b s^− 1
- Km (BJ6PAD-N [9]): 3.03 ± 0.12 mM
- Vmax (BJ6PAD-N [9]): 139.3 ± 5.70^ab IU/mg
- kcat (BJ6PAD-N [9]): 46.39 ± 1.55^ab s^− 1

Molecule: COc1cc(/C=C/C(=O)O)ccc1O [ferulic acid]
- Kd (BJ6PAD [3]; ITC, 37 °C): 1.25 µM
- ΔG (BJ6PAD [3]; ITC, 37 °C): -8.384 kcal/mol
- ΔH (BJ6PAD [3]; ITC, 37 °C): -5.134 kcal/mol
- ΔS (BJ6PAD [3]; ITC, 37 °C): 0.04 kJ/mol·K
- Increase of specific enzyme activity of BJ6PAD-N compared with BJ6PAD (BJ6PAD-N [4]): 18.37%
- Specific enzyme activity (BJ6PAD-N [5]): 178.56 ± 1.58^a IU/mg
- Specific enzyme activity (BJ6PAD [6]): 150.85 ± 2.15^b IU/mg
- Kd (BJ6PAD-N [7]; ITC, 37 °C): 59.4 µM
- ΔG (BJ6PAD-N [7]; ITC, 37 °C): -6.016 kcal/mol
- ΔH (BJ6PAD-N [7]; ITC, 37 °C): -0.629 kcal/mol
- ΔS (BJ6PAD-N [7]; ITC, 37 °C): 0.07 kJ/mol·K
- Km (BJ6PAD [8]): 4.62 ± 0.01 mM
- Vmax (BJ6PAD [8]): 229.73 ± 4.95^b IU/mg
- kcat (BJ6PAD [8]): 73.17 ± 1.29^b s^− 1
- Km (BJ6PAD-N [9]): 8.42 ± 0.19 mM
- Vmax (BJ6PAD-N [9]): 337.97 ± 7.10^a IU/mg
- kcat (BJ6PAD-N [9]): 112.54 ± 1.93^a s^− 1

Molecule: O=C(O)/C=C/c1ccc(O)cc1 [p-coumaric acid]
- Kd (BJ6PAD [3]): 12.8 µM
- ΔG (BJ6PAD [3]; ITC, 37 °C): -6.917 kcal/mol
- ΔH (BJ6PAD [3]; ITC, 37 °C): -14.71 kcal/mol
- Increase of specific enzyme activity of BJ6PAD-N compared with BJ6PAD (BJ6PAD-N [4]): 18.65%
- Specific enzyme activity (BJ6PAD-N [5]): 248.96 ± 1.59^a IU/mg
- Specific enzyme activity (BJ6PAD [6]): 209.82 ± 1.41^b IU/mg
- Kd (BJ6PAD-N [7]): 16.3 µM
- ΔG (BJ6PAD-N [7]; ITC, 37 °C): -6.812 kcal/mol
- ΔH (BJ6PAD-N [7]; ITC, 37 °C): -1.45 kcal/mol
- ΔS (BJ6PAD-N [7]; ITC, 37 °C): 0.07 kJ/mol·K

Molecule: COc1cc(/C=C/C(=O)O)cc(OC)c1O [sinapic acid]
- Kd (BJ6PAD [3]; ITC, 37 °C): 19.3 µM
- ΔG (BJ6PAD [3]; ITC, 37 °C): -6.678 kcal/mol
- ΔH (BJ6PAD [3]; ITC, 37 °C): -10.25 kcal/mol
- Increase of specific enzyme activity of BJ6PAD-N compared with BJ6PAD (BJ6PAD-N [4]): 34.83%
- Specific enzyme activity (BJ6PAD-N [5]): 23.42 ± 0.02^a IU/mg
- Specific enzyme activity (BJ6PAD [6]): 17.37 ± 0.64^b IU/mg
- Kd (BJ6PAD-N [7]; ITC, 37 °C): 7.02 µM
- ΔG (BJ6PAD-N [7]; ITC, 37 °C): -7.337 kcal/mol
- ΔH (BJ6PAD-N [7]; ITC, 37 °C): -0.098 kcal/mol
- ΔS (BJ6PAD-N [7]; ITC, 37 °C): 0.10 kJ/mol·K
- Km (BJ6PAD [8]): 4.19 ± 1.13 mM
- Vmax (BJ6PAD [8]): 35.02 ± 6.03^a IU/mg
- kcat (BJ6PAD [8]): 11.15 ± 1.57^a s^− 1
- Decrease in Km value of BJ6PAD-N compared with BJ6PAD (BJ6PAD-N [10]): 70.17%
- Increase of catalytic efficiency (kcat/Km) of BJ6PAD-N over BJ6PAD (BJ6PAD-N [10]): 1.93 fold
- Km (BJ6PAD-N [9]): 1.25 ± 0.11 mM
- Vmax (BJ6PAD-N [9]): 29.48 ± 1.23^a IU/mg
- kcat (BJ6PAD-N [9]): 9.82 ± 0.33^a s^− 1

B1: BJ6PAD-N (Bacillus subtilis subsp. subtilis str. 168) (protein)
chain: T1 sequence (O07006 with tags, fused parts or gaps A39G/H105Y/L108V/E129D/F132Y/K134N/E136A/V138I/D139N/E142T/V143L/K146E)
- Km [11]: 11.85 ± 0.56^a mmol/L
- Vmax [11]: 536.4 ± 2.55 µmol/min/mg
- kcat [11]: 179 ± 3.41 s⁻¹
- kcat/Km [11]: 15070 ± 80 M⁻¹ s⁻¹

B2: BJ6PAD (Bacillus subtilis subsp. subtilis str. 168) (protein)
chain: T2 sequence (O07006 with tags, fused parts or gaps A39G/H105Y/L108V/E129D/F132Y/K134N/E136A/V138I/D139N/E142T/V143L/K146E)
- Km [11]: 6.87 ± 0.36^b mmol/L
- Vmax [11]: 335 ± 5.45 µmol/min/mg
- kcat [11]: 107 ± 1.42 s⁻¹
- kcat/Km [11]: 15600 ± 1070 M⁻¹ s⁻¹
